Reference: ChEMBL document CHEMBL4049426, “Identification of the Clinical Candidate (R)-(1-(4-Fluorophenyl)-6-((1-methyl-1H-pyrazol-4-yl)sulfonyl)-4,4a,5,6,7,8-hexahydro-1H-pyrazolo[3,4-g]isoquinolin-4a-yl)(4-(trifluoromethyl)pyridin-2-yl)methanone (CORT125134): A Selective Glucocorticoid Receptor (GR) Antagonist” (J Med Chem, 2017)
pIC50, pKi: −log10 of the molar value. The source made the active and inactive calls. The rule behind the calls is not given here.

How the values were obtained:
Rattus norvegicus [1] = assay: (§1) In vivo antagonist activity at glucocorticoid receptor in Sprague-Dawley rat assessed as reduction in cortisone-induced plasma glucose levels at 7.5 mg/kg, po bid via gavage for 6 days pretreated for 12 hrs followed by cortisone 21-acetate treatment measured 24 hrs after last cortisone 21-acetate treatment; format: functional, organism-based
In short: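 Male Sprague Dawley rats (200-250 g) got vehicle daily for a 3-day baseline, then groups of eight were dosed. Test agent was suspended in DMSO:Tween 80:0.5% HPMC (10:0.1:89.9) and given by oral gavage twice daily for 6 days. Cortisone 21-acetate was given at 30 mg/kg s.c. once daily in 1% methylcellulose. Tail-vein blood was taken 24 h after the last cortisone dose (12 h after the last test dose). Glucose was read with a clinical reagent and insulin by rat ELISA.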

Cytochrome P450 3A4 [2] = target: T1, Cytochrome P450 3A4 (Homo sapiens, UniProt P08684); assay: Time-dependent inhibition of CYP3A4 (unknown origin); format: ADME
T1 sequence (P08684 whole entry): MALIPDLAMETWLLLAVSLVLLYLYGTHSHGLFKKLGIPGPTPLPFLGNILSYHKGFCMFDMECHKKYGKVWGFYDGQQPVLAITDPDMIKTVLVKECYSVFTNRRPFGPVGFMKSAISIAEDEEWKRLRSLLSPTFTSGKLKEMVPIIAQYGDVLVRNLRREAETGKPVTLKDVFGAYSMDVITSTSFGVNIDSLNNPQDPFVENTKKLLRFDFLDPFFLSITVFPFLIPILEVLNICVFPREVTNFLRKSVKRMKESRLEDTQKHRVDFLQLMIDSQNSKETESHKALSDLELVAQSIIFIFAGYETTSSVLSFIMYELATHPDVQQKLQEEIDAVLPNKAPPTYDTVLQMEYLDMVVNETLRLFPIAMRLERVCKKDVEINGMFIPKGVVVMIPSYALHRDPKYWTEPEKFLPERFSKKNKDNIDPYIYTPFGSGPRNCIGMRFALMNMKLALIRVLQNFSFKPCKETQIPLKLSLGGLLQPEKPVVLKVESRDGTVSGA

Cytochrome P450 3A4 [3] = target: T1, Cytochrome P450 3A4; assay: Inhibition of CYP3A4 (unknown origin); format: ADME
Cytochrome P450 2B6 [4] = target: T2, Cytochrome P450 2B6 (Homo sapiens, UniProt P20813); assay: Inhibition of CYP2B6 (unknown origin); format: ADME
T2 sequence (P20813 whole entry): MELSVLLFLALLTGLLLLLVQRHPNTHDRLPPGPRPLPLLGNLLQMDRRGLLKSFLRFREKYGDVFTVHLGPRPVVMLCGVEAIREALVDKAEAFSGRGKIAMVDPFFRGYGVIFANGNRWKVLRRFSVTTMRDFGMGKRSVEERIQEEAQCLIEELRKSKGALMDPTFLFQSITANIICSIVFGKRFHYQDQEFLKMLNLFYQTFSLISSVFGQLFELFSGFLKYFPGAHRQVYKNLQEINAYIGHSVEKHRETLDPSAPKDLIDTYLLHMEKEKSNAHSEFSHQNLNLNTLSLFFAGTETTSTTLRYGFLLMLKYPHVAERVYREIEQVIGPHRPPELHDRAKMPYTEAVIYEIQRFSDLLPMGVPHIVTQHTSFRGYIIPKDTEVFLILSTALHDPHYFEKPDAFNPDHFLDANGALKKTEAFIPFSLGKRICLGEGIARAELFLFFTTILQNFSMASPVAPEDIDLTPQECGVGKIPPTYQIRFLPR

Rattus norvegicus [5] = assay: as §1, with “rat cortisone model of exogenous Cushing's syndrome” for “rat”, “inhibition of” for “reduction in cortisone-induced”, “insulin” for “glucose”, “30” for “7.5”; format: functional, organism-based
In short: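 Male Sprague Dawley rats (200-250g), 3-day vehicle baseline, groups of eight. Compound as suspension in DMSO:Tween 80:0.5% HPMC 10:0.1:89.9, oral gavage twice daily for 6 days; cortisone 21-acetate 30mg/kg s.c. daily in 1% methylcellulose. Tail-vein blood 24 h after last cortisone (12 h after last compound); glucose by clinical reagent, insulin by ultrasensitive rat ELISA.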

[6] = AUC in Sprague-Dawley CD-1 rat plasma at 5 mg/kg, po administered through gavage measured up to 24 hrs by LC/MS analysis; format: ADME, organism-based; parameters: dose 5 mg/kg, time < 24 hr, route oral
In short: (§2)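 Jugular-catheterized male Sprague Dawley CD-1 rats (220-250g). Oral arm: five rats, 5mg/kg gavage, 1mg/mL in DMSO:0.5% methylcellulose 10:90, 5mL/kg, sampled pre-dose and 0.25-24 h. i.v. arm: three rats, 1mg/kg, 0.5mg/mL in DMSO:PEG400:propylene glycol 10:45:45, sampled pre-dose and 0.08-24 h. Plasma by LC/MS.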

[7] = Oral bioavailability in Sprague-Dawley CD-1 rat plasma at 5 mg/kg administered through gavage measured up to 24 hrs by LC/MS analysis; format: ADME, organism-based; in short: as §2
Glucocorticoid receptor = target: T3, Glucocorticoid receptor (Rattus norvegicus, UniProt P06536); assay: (§3) Antagonist activity at rat glucocorticoid receptor in primary hepatocytes assessed as dexamethasone-induced tyrosine amino transferase activity preincubated for 30 mins followed by dexamethasone addition measured after 20 hrs; format: cell-based
T3 sequence (P06536 whole entry): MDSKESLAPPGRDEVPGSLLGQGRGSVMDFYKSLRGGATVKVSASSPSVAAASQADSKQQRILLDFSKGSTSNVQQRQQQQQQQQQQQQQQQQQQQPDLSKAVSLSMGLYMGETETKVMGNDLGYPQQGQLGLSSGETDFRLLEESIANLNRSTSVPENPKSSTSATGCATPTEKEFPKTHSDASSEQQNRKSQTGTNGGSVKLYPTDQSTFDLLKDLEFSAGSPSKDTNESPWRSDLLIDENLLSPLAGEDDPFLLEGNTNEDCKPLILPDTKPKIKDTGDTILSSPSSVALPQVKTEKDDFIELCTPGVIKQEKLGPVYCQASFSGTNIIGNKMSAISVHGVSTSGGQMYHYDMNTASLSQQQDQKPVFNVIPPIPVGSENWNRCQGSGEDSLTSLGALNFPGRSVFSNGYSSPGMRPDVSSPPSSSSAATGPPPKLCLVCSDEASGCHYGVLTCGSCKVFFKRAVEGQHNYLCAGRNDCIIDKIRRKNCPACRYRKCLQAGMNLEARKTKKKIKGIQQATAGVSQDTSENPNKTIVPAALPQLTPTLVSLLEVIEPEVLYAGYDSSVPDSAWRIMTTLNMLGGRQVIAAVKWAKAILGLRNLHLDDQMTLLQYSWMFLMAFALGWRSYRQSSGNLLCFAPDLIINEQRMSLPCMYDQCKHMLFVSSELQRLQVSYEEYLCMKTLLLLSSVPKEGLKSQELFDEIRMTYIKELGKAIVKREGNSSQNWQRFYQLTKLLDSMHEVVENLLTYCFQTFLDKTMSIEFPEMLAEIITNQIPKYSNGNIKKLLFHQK

[8] = target: T4, Glucocorticoid receptor (Rattus norvegicus) (UniProt P06536); assay: as §3; format: cell-based
T4 sequence (whole entry): T3 sequence (P06536 whole entry)

Cytochrome P450 2B6 [9] = target: T2, Cytochrome P450 2B6; assay: Time-dependent inhibition of CYP2B6 (unknown origin); format: ADME
[10] = Protein binding in human plasma; format: ADME, cell-free; conditions: read-out: PPB (converted)

**Q.** What does the source list for `Cn1cc(S(=O)(=O)N2CCC3=Cc4c(cnn4-c4ccc(F)cc4)C[C@]3(C(=O)c3cc(C(F)(F)F)ccn3)C2)cn1` [RELACORILANT]?
**A.** inhibition (Rattus norvegicus [1]): Active; TDI (Cytochrome P450 3A4 [2]): Not Active; pIC50 (Cytochrome P450 3A4 [3]): 5.89; pIC50 (Cytochrome P450 2B6 [4]): < 5.00; inhibition (Rattus norvegicus [5]): Active; AUC at 24 h [6]: 1550 ng·h/mL; bioavailability [7]: 89%; pKi (Glucocorticoid receptor): 7.92; Imax [8]: 54.2%; TDI (Cytochrome P450 2B6 [9]): Not Active; fraction unbound [10]: 0.005
